Here are results for one compound from ChEMBL document CHEMBL1649139, “A novel gene, erm(41), confers inducible macrolide resistance to clinical isolates of Mycobacterium abscessus but is absent from Mycobacterium chelonae” (2009).

Type in all cases: functional
Assay [1] has as its system Mycobacteroides abscessus. As to the kind of experiment: Antimicrobial activity against Mycobacterium abscessus isolate MC1448 at day 3 by broth microdilution method. Particulars: isolate MC1448, 72 h. Put shortly: (§1)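 Clarithromycin MIC by CLSI-conforming broth microdilution. Before testing, cultures were preincubated for 3 days, either in medium alone or in clarithromycin or erythromycin (tested range 0.01–1 μg/ml). Preincubation ran for at least two generations, judged by turbidity increase. Plates were read on day 3 and on extended incubation at days 5 to 14.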
In general terms: Broth dilution looks for growth in wells or tubes with falling amounts of substance.

Assay [2] has as its system Mycobacteroides abscessus. Nature of the assay: Antimicrobial activity against Mycobacterium abscessus isolate MC958 at day 5 preincubated with 0.1 ug/ml erythromycin for 3 days by broth microdilution method. Put shortly:
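Clinical M. abscessus isolates were preincubated for 3 days, either in medium alone or in clarithromycin or erythromycin at 0.01 to 1 μg/ml, allowing at least two generations of growth judged by turbidity. The clarithromycin MIC was then determined by CLSI-conforming broth microdilution, with plates read on day 3 and on extended incubation (days 5 to 14).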

Assay [3] has as its system Mycobacteroides abscessus. Nature of the assay: Antimicrobial activity against Mycobacterium abscessus isolate MAB30 at day 5 preincubated with 0.1 ug/ml for 3 days by broth microdilution method. Put shortly: as §1
For assay [4], the system named is Mycobacteroides abscessus. As to the kind of experiment: Antimicrobial activity against Mycobacterium abscessus isolate MC1082 at day 9 preincubated with 0.1 ug/ml for 3 days by broth microdilution method. Put shortly: as §1
The test system of assay [5] is Mycobacteroides abscessus. As to the kind of experiment: Antimicrobial activity against Mycobacterium abscessus isolate MC1028 at day 3 preincubated with 0.1 ug/ml for 3 days by broth microdilution method. Put shortly: as §1
The subject of assay [6] is Mycobacteroides abscessus. As to the kind of experiment: Antimicrobial activity against Mycobacterium abscessus isolate MC879-2 at day 9 by broth microdilution method. Conditions: isolate MC879-2, 216 h.
In assay [7] the test system is Mycobacteroides abscessus. Nature of the assay: Antimicrobial activity against Mycobacterium abscessus isolate MC723 at day 3 by broth microdilution method. Conditions: isolate MC723, 72 h. Put shortly:
(§2)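 Clarithromycin MIC by broth microdilution following CLSI guidelines. Before testing, organisms were preincubated for 3 days in medium alone or in clarithromycin or erythromycin (0.01–1 μg/ml), long enough for at least two generations judged by turbidity increase. MICs were read on day 3 and again on extended incubation out to day 14.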

In assay [8] the test system is Mycobacteroides abscessus. As to the kind of experiment: Antimicrobial activity against Mycobacterium abscessus isolate MC879 at day 9 preincubated with 0.1 ug/ml erythromycin for 3 days by broth microdilution method. In short, it runs like this:
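To test inducible resistance, cultures were preincubated for 3 days in clarithromycin or erythromycin, within 0.01–1 μg/ml. The period was set so cultures passed at least two generations, judged by turbidity increase. Clarithromycin MIC was then determined by CLSI-conforming broth microdilution and read on the stated day, from day 3 up to 14.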

Assay [9] deals with Mycobacteroides abscessus. Nature of the assay: Antimicrobial activity against Mycobacterium abscessus isolate MC1448 at day 9 preincubated with 0.1 ug/ml erythromycin for 3 days by broth microdilution method. Put shortly:
as §2

The term MIC denotes the lowest concentration that inhibits growth of the organism.

As to `CC[C@H]1OC(=O)[C@H](C)[C@@H](O[C@H]2C[C@@](C)(OC)[C@@H](O)[C@H](C)O2)[C@H](C)[C@@H](O[C@@H]2O[C@H](C)C[C@H](N(C)C)[C@H]2O)[C@](C)(OC)C[C@@H](C)C(=O)[C@H](C)[C@@H](O)[C@]1(C)O` [CLARITHROMYCIN], the MIC is greater than 32 µg/mL in assay [1]; 4 µg/mL in assay [2]; no more than 0.5 µg/mL in [3]; no more than 0.5 µg/mL in assay [4]; no more than 0.5 µg/mL in [5]; greater than 32 µg/mL in assay [6]. For the same compound, the MIC in assay [7] is no more than 0.5 µg/mL; in [8], greater than 32 µg/mL; in assay [9] it was greater than 32 µg/mL.
